ChEMBL document CHEMBL3872208, “Synthesis and pharmacological characterization of novel N-(trans-4-(2-(4-(benzo[d]isothiazol-3-yl)piperazin-1-yl)ethyl)cyclohexyl)amides as potential multireceptor atypical antipsychotics” (Eur J Med Chem, 2016)
Active and inactive are the calls of the source. No cut-off for these calls is given here.

Legend:
CHO = assay: Selectivity ratio of Ki for displacement of [3H]spiperone from recombinant human D2L receptor expressed in CHO cell membranes to Ki for displacement of [3H]methyl-spiperone from recombinant human D3 receptor expressed in CHO cell membranes
Method in brief: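 D2L binding: CHO membranes (16 µg protein) with 0.3 nM [3H]methyl-spiperone in 50 mM Tris-HCl pH 7.4, 120 mM NaCl, 10 mM MgCl2, 1 mM EDTA, with butaclamol for nonspecific binding. D3 binding: membranes (8 µg) with 0.3 nM [3H]methyl-spiperone in the same Tris buffer with 5 mM KCl, 5 mM MgCl2, 5 mM EDTA, with (+)butaclamol for nonspecific binding. Both run 60 min at 22 °C, then GF/B filtration. Ki by Cheng–Prusoff; ratio is D2 Ki/D3 Ki.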

D(2) dopamine receptor [1] = molecular target: T1, D(2) dopamine receptor (Homo sapiens, UniProt P14416); assay: Displacement of [3H]spiperone from recombinant human D2L receptor expressed in CHO cell membranes after 60 mins by scintillation counting method
D(3) dopamine receptor [2] = molecular target: T2, D(3) dopamine receptor (Homo sapiens, UniProt P35462); assay: Displacement of [3H]methyl-spiperone from recombinant human D3 receptor expressed in CHO cell membranes after 60 mins by scintillation counting method
[3] = molecular target: T3, 5-hydroxytryptamine receptor 1A (Homo sapiens, UniProt P08908); assay: Displacement of [3H]8-OH-DPAT from recombinant human 5-HT1A receptor expressed in HEK293 cell membranes after 60 mins by scintillation counting method
T3 sequence (P08908 whole entry): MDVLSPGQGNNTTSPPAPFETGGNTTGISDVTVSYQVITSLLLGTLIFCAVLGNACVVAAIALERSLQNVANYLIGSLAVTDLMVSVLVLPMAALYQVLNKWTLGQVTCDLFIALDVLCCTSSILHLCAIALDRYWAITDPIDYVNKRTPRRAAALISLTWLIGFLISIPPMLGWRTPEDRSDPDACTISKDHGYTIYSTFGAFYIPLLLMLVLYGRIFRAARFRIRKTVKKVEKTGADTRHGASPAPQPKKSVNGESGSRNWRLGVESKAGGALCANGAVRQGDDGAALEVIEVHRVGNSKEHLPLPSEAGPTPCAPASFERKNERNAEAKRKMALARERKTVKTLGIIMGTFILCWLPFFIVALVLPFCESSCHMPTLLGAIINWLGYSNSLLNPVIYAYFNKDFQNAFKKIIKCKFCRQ

Rattus norvegicus [4] = assay: Reversal of PCP-induced hyperlocomotion activity in ip dosed Sprague-Dawley rat pretreated for 10 mins followed by PCP challenge measured after […]; type: functional, organism-based
D(2) dopamine receptor [5] = molecular target: T1, D(2) dopamine receptor; assay: Agonist activity at D2 receptor (unknown origin) expressed in CHOK1 cells co-expressing G-alpha 15 by fluo-4 dye based FLIPR assay; type: cell-based, CHO-K1
[6] = molecular target: T3, 5-hydroxytryptamine receptor 1A; assay: Agonist activity at 5-HT1A receptor (unknown origin) expressed in CHOK1 cells co-expressing G-alpha 15 by Fluo-4 dye based FLIPR assay; type: cell-based, CHO-K1
D(2) dopamine receptor [7] = molecular target: T1, D(2) dopamine receptor; assay: Antagonistic activity at D2 receptor (unknown origin) expressed in CHOK1 cells co-expressing G-alpha 15 assessed as inhibition of dopamine-induced calcium flux by fluo-4 dye based FLIPR assay; type: functional, cell-based, CHO-K1
[8] = molecular target: T4, 5-hydroxytryptamine receptor 2A (Homo sapiens, UniProt P28223); assay: Agonist activity at 5-HT2A receptor (unknown origin) expressed in CHOK1 cells co-expressing G-alpha 15 by Fluo-4 dye based FLIPR assay; type: cell-based, CHO-K1
[9] = molecular target: T4, 5-hydroxytryptamine receptor 2A; assay: Antagonistic activity at 5-HT2A receptor (unknown origin) expressed in CHOK1 cells co-expressing G-alpha 15 assessed as inhibition of serotonin-induced calcium flux by Fluo-4 based FLIPR assay; type: functional, cell-based, CHO-K1
Rattus norvegicus [10] = assay: Toxicity in Sprague-Dawley rat assessed as cataleptogenic effect by measuring time spent in cataleptic position at 1 to 10 mg/kg, po measured after 0.5 to 2 hrs; type: organism-based; settings: in vivo
Method in brief: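 Male SD rats (180–250 g, n = 7) dosed orally at 1.0, 3.0 or 10.0 mg/kg. Forepaws placed on a bar 0.9 cm in diameter, 11 cm high, at 30, 60 and 120 min after dosing. Time held is expressed as a percentage of the 60 s maximum (mean ± SEM).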

[11] = Cmax in Sprague-Dawley rat plasma at 0.5 mg/kg, iv administered as single dose by LC-MS/MS analysis; type: ADME, organism-based; set-up: dose 0.5 mg/kg, route intravenous
Method in brief: (§1)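 Male SD rats, single dose: 0.5 mg/kg i.v. or 2.0 mg/kg p.o. Vehicle is 5% DMSO, 10% Solutol HS 15 and 85% PBS. Heparinized blood is sampled at 5, 15 and 30 min and at 1, 2, 4, 8 and 24 h after dosing. Plasma is reported in ng/mL and brain in ng/g. F is derived from the p.o. and i.v. arms.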

[12] = Cmax in Sprague-Dawley rat brain at 2 mg/kg, po administered as single dose by LC-MS/MS analysis; type: ADME, organism-based; set-up: dose 2 mg/kg, route oral; method in brief: as §1
[13] = Tmax in Sprague-Dawley rat plasma at 2 mg/kg, po administered as single dose by LC-MS/MS analysis; type: ADME, organism-based; method in brief: as §1
[14] = Tmax in Sprague-Dawley rat brain at 2 mg/kg, po administered as single dose by LC-MS/MS analysis; type: ADME, organism-based; method in brief: as §1
[15] = AUC (0 to t) in Sprague-Dawley rat brain at 0.5 mg/kg, iv administered as single dose by LC-MS/MS analysis; type: ADME, organism-based; method in brief: as §1
[16] = AUC (0 to t) in Sprague-Dawley rat plasma at 2 mg/kg, po administered as single dose by LC-MS/MS analysis; type: ADME, organism-based; method in brief: as §1
[17] = AUC (0 to t) in Sprague-Dawley rat brain at 2 mg/kg, po administered as single dose by LC-MS/MS analysis; type: ADME, organism-based; method in brief: as §1
[18] = Apparent clearance in Sprague-Dawley rat plasma at 2 mg/kg, po administered as single dose by LC-MS/MS analysis; type: ADME, organism-based; settings: read-out: CL(app) (converted); method in brief: as §1
D(3) dopamine receptor [19] = molecular target: T2, D(3) dopamine receptor; settings: 10 uM
[20] = molecular target: T4, 5-hydroxytryptamine receptor 2A; settings: CHO-K1, 10 uM
Rattus norvegicus [21] = assay: Cognitive enhancement effect in Sprague-Dawley rat assessed as reversal of PCP-impaired performance by measuring increase in time spent exploring novel object in comparison to familiar object at 0.1 to 0.2 mg/kg, po administered 60 mins prior to test by novel object recognition assay

T4 sequence (P28223 whole entry): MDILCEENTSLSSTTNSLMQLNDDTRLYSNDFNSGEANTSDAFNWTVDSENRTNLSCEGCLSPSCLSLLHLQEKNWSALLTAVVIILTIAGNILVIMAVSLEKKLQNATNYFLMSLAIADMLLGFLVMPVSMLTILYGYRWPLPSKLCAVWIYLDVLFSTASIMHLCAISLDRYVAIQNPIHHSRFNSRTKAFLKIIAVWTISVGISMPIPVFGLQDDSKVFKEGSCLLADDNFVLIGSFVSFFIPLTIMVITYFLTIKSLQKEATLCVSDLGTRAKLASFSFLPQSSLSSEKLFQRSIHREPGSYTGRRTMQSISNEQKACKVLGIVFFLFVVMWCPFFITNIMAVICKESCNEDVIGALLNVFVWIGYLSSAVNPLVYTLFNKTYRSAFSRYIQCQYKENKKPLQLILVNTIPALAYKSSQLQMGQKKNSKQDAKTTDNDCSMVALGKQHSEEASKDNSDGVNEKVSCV
T1 sequence (P14416 whole entry): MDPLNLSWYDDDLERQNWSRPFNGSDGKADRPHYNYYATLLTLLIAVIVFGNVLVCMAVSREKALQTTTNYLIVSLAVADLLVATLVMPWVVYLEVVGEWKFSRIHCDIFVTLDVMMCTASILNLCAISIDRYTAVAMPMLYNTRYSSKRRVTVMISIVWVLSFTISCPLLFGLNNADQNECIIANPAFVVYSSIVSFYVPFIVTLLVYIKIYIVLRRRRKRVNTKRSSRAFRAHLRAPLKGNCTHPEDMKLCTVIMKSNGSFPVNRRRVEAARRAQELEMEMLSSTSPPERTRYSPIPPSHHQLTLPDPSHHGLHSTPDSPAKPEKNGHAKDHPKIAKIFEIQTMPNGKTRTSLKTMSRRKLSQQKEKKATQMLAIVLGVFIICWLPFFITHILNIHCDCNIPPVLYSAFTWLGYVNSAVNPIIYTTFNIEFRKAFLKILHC
T2 sequence (P35462 whole entry): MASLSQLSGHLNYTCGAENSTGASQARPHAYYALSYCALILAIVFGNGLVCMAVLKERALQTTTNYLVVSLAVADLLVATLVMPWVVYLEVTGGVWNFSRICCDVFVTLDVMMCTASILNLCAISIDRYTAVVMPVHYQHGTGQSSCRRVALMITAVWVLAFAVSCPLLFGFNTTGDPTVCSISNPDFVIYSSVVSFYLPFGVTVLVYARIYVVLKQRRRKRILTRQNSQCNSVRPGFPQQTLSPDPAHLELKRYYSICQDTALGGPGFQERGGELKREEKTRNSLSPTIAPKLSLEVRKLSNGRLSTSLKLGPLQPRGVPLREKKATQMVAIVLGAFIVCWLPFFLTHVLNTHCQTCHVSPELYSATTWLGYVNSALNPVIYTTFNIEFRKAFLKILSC

Structure (SMILES): O=C(N[C@H]1CC[C@H](CCN2CCN(c3nsc4ccccc34)CC2)CC1)c1ccco1
- Ratio Ki (CHO): 22.3
- Ki (D(2) dopamine receptor [1]): 0.0029 µM
- Ki (D(3) dopamine receptor [2]): 0.00013 µM
- Ki [3]: 0.0013 µM
- Activity (Rattus norvegicus [4]): Dose-dependent effect
- EC50 (D(2) dopamine receptor [5]): > 10 µM
- EC50 [6]: > 10 µM
- IC50 (D(2) dopamine receptor [7]): 0.0614 µM
- EC50 [8]: > 10 µM
- IC50 [9]: 0.0318 µM
- Activity (Rattus norvegicus [10]): Non-Toxic
- Cmax [11]: 0.135 µg/mL
- Cmax [12]: 0.0528 µg/mL
- Tmax [13]: 0.5 h
- Tmax [14]: 2 h
- AUC(0-t) [15]: 1.07 µg·h/mL
- AUC(0-t) [16]: 0.055 µg·h/mL
- AUC(0-t) [17]: 0.884 µg·h/mL
- CL/F [18]: 34.9 L/h/kg
- inhibition (D(3) dopamine receptor [19]): 98.6%
- inhibition [20]: 97%
- Activity (Rattus norvegicus [21]): Active
